The record followed here is ChEMBL document CHEMBL1145257, “Synthesis and antibacterial activity of hydrolytically stable (-)-epicatechin gallate analogues for the modulation of beta-lactam resistance in Staphylococcus aureus” (2005).

In brackets after ≈: the same amount, converted by molar mass.

What all share (format): functional
Assay [1] deals with Staphylococcus aureus. In words: Minimum inhibitory concentration against methicillin resistant Staphylococcus aureus strain BB 568. The gist of the method: (§1)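 Intrinsic activity by broth microdilution. Inoculum about 10⁴ cfu per well in Mueller-Hinton broth with 2% w/v NaCl, doubling dilutions of compound. MIC read after 24 h at 35 °C. S. aureus ATCC29213 served as standard strain.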

Assay [2] concerns Staphylococcus aureus. Briefly: Minimum inhibitory concentration against methicillin resistant Staphylococcus aureus strain BB 568 in combination with oxacillin; Experiment 2. In outline: (§2)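 Oxacillin MIC measured with test compound held at a fixed 25 mg/L, using doubling dilutions of oxacillin. Broth microdilution with about 10⁴ cfu per well in Mueller-Hinton broth plus 2% w/v NaCl. MIC read after 24 h at 35 °C. S. aureus ATCC29213 served as standard. Two separate experiments reported.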

The subject of assay [3] is Staphylococcus aureus. Briefly: Minimum inhibitory concentration against methicillin resistant Staphylococcus aureus strain EMRSA 15. In outline:
as §1

Assay [4] relates to Staphylococcus aureus. Briefly: Minimum inhibitory concentration against methicillin resistant Staphylococcus aureus strain EMRSA 16. The gist of the method: as §1
The subject of assay [5] is Staphylococcus aureus. Briefly: Minimum inhibitory concentration against methicillin resistant Staphylococcus aureus strain EMRSA 15 in combination with oxacillin. The gist of the method:
as §2

For assay [6], the system named is Staphylococcus aureus. In words: Minimum inhibitory concentration against methicillin resistant Staphylococcus aureus strain EMRSA 16 in combination with oxacillin. In outline: as §2
For assay [7], the system named is Staphylococcus aureus. In words: Minimum inhibitory concentration against methicillin resistant Staphylococcus aureus strain BB 568 in combination with oxacillin; Experiment 1. The gist of the method: as §2
Assay [8] deals with Staphylococcus aureus. In words: Minimum inhibitory concentration against methicillin resistant Staphylococcus aureus strain EMRSA 15 in combination with oxacillin; Experiment 1. In outline:
as §2

Assay [9] deals with Staphylococcus aureus. Briefly: Minimum inhibitory concentration against methicillin resistant Staphylococcus aureus strain EMRSA 15 in combination with oxacillin; Experiment 2. In outline:
as §2

Assay [10] relates to Staphylococcus aureus. In words: Minimum inhibitory concentration against methicillin resistant Staphylococcus aureus strain EMRSA 16 in combination with oxacillin; Experiment 1. In outline:
as §2

Assay [11] deals with Staphylococcus aureus. Briefly: Minimum inhibitory concentration against methicillin resistant Staphylococcus aureus strain EMRSA 16 in combination with oxacillin; Experiment 2. In outline: as §2
The subject of assay [12] is Staphylococcus aureus. Briefly: Minimum inhibitory concentration against methicillin resistant Staphylococcus aureus strain BB 568 in combination with oxacillin. The gist of the method: as §2

A word on the MIC: it is the least concentration at which growth counts as inhibited. For the compound `O=C(N[C@@H]1Cc2c(O)cc(O)cc2O[C@@H]1c1ccc(O)c(O)c1)c1cc(O)c(O)c(O)c1`, the MIC against Staphylococcus aureus [1] was 256 µg/mL (≈ 580 µM); in the assay with Staphylococcus aureus [2], 8 µg/mL; against Staphylococcus aureus [3], 256 µg/mL (≈ 580 µM); in the assay on Staphylococcus aureus [4], 128 µg/mL (≈ 290 µM); with Staphylococcus aureus [5] it was at most 0.5 µg/mL; with Staphylococcus aureus [6] it was 1 µg/mL. Besides, in the assay on Staphylococcus aureus [7], the MIC stood at 4 µg/mL.
For the compound `O=C(N[C@H]1Cc2c(O)cc(O)cc2O[C@@H]1c1ccc(O)c(O)c1)c1cc(O)c(O)c(O)c1`, the MIC with Staphylococcus aureus [1] came to 256 µg/mL (≈ 580 µM); in the assay on Staphylococcus aureus [8], 2 µg/mL; with Staphylococcus aureus [9] it was 4 µg/mL; in the assay on Staphylococcus aureus [10], 256 µg/mL; with Staphylococcus aureus [11], 512 µg/mL; against Staphylococcus aureus [3], 256 µg/mL (≈ 580 µM). The minimal inhibitory concentration (MIC) against Staphylococcus aureus [4] is 128 µg/mL (≈ 290 µM); in the assay on Staphylococcus aureus [12] it was 64 µg/mL.
For the compound `Cc1onc(-c2ccccc2)c1C(=O)N[C@@H]1C(=O)N2[C@@H]1SC(C)(C)[C@@H]2C(=O)O` [OXACILLIN], the MIC in the assay on Staphylococcus aureus [1] was 256 µg/mL (≈ 638 µM); with Staphylococcus aureus [3], 32 µg/mL (≈ 79.7 µM); against Staphylococcus aureus [4], 512 µg/mL (≈ 1280 µM).
